This passage reports Activity, inhibition and Tmax results from ChEMBL document CHEMBL4261600 (Eur J Med Chem, 2018).

In data set [1] the test system is Proto-oncogene tyrosine-protein kinase receptor Ret (Homo sapiens), P07949 [V804L]. As to the kind of experiment: Binding affinity to human partial length RET V804L mutant (E713 to D1014 residues) expressed in bacterial expression system assessed as remaining unbound target protein level at 1000 nM by Kinomescan method relative to control. The gist of the method:
(§1)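 KINOMEscan competition-binding profiling across the panel of 468 kinases and mutants, with inhibitor tested at 1 μM. Binding is expressed as percent of control, with DMSO as the reference control.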

In data set [2] the target is Phosphatidylinositol 4-phosphate 3-kinase C2 domain-containing subunit beta (Homo sapiens) (UniProt O00750). As to the kind of experiment: Binding affinity to wild-type human partial length PIK3C2B (M1 to L1634 residues) expressed in mammalian expression system assessed as remaining unbound target protein level at 1000 nM by Kinomescan method relative to control.
The species named for data set [3] is Homo sapiens. The data set can be described thus: Induction of apoptosis in human MEC1 cells assessed as decrease in c-MYC level after 2 hrs by immunoblotting analysis. Type of data set: functional, cell-based. For orientation: A western blot detects proteins with antibodies after separation by electrophoresis.
Data set [4] deals with Serine/threonine-protein kinase 35 (Homo sapiens) (UniProt Q8TDR2). The data set can be described thus: Binding affinity to wild-type human partial length STK35 (G182 to A534 residues) expressed in bacterial expression system assessed as remaining unbound target protein level at 1000 nM by Kinomescan method relative to control.
Data set [5] concerns the target Tyrosine-protein kinase JAK3 (Homo sapiens) (UniProt P52333). As to the kind of experiment: Binding affinity to wild-type human partial length JAK3 JH1 catalytic domain (I781 to S1124 residues) expressed in mammalian expression system assessed as remaining unbound target protein level at 1000 nM by Kinomescan method relative to control.
Data set [6] addresses Serine/threonine-protein kinase Nek1 (Homo sapiens) (UniProt Q96PY6). The data set can be described thus: Binding affinity to wild-type human partial length NEK1 (M1 to K278 residues) expressed in bacterial expression system assessed as remaining unbound target protein level at 1000 nM by Kinomescan method relative to control.
In data set [7] the target is Cyclin-dependent kinase 7 (Homo sapiens) (UniProt P50613). The data set can be described thus: Inhibition of CDK7 in human MV4-11 cells assessed as decrease in RNA polymerase 2 phosphorylation at Ser 5 residues up to 3 uM after 2 hrs by immunoblotting analysis. Type of data set: cell-based.
Data set [8] has as its target Mitogen-activated protein kinase kinase kinase 15 (Homo sapiens) (UniProt Q6ZN16). The data set can be described thus: Binding affinity to wild-type human partial length MAP3K15 (T625 to L932 residues) expressed in mammalian expression system assessed as remaining unbound target protein level at 1000 nM by Kinomescan method relative to control.
For data set [9], the target named is Serine/threonine-protein kinase/endoribonuclease IRE1 (Homo sapiens) (UniProt O75460). The data set can be described thus: Binding affinity to wild-type human partial length ERN1 (S551 to E852 residues) expressed in mammalian expression system assessed as remaining unbound target protein level at 1000 nM by Kinomescan method relative to control. The gist of the method:
(§2)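 KINOMEscan binding panel of 468 kinases/mutants. Inhibitor was tested at a single concentration of 1 μM. Binding is reported as percent of control, defined relative to a DMSO control.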

Data set [10] concerns the target Proto-oncogene tyrosine-protein kinase receptor Ret (Homo sapiens) (UniProt P07949). As to the kind of experiment: Binding affinity to wild-type human partial length RET (E713 to D1014 residues) expressed in bacterial expression system assessed as remaining unbound target protein level at 1000 nM by Kinomescan method relative to control.
Data set [11] concerns the target Serine/threonine-protein kinase ICK (Homo sapiens) (UniProt Q9UPZ9). The data set can be described thus: Binding affinity to wild-type human partial length ICK (M1 to P314 residues) expressed in mammalian expression system assessed as remaining unbound target protein level at 1000 nM by Kinomescan method relative to control. The gist of the method: as §2
Data set [12] has as its system Fibroblast growth factor receptor 3 (Homo sapiens), P22607 [G697C]. As to the kind of experiment: Binding affinity to human partial length FGFR3 G697C mutant (R442 to S771 residues) expressed in bacterial expression system assessed as remaining unbound target protein level at 1000 nM by Kinomescan method relative to control. Summed up: as §1
Data set [13] is described as follows: Tmax in mouse at 10 mg/kg, po by LC-MS/MS analysis. Type of data set: ADME, organism-based. As to conditions: in vivo.
Data set [14] has as its target Calcium/calmodulin-dependent protein kinase type 1G (Homo sapiens) (UniProt Q96NX5). As to the kind of experiment: Binding affinity to wild-type human partial length CAMK1G (M1 to A342 residues) expressed in bacterial expression system assessed as remaining unbound target protein level at 1000 nM by Kinomescan method relative to control. Summed up: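 KINOMEscan competition binding profile across a panel of 468 kinases and mutants, with the inhibitor tested at a single concentration of 1 μM. Binding is reported as percent of control, meaning signal relative to a DMSO control.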

The target of data set [15] is Serine/threonine-protein kinase LATS1 (Homo sapiens) (UniProt O95835). The data set can be described thus: Binding affinity to wild-type human partial length LATS1 (Q678 to V1130 residues) expressed in bacterial expression system assessed as remaining unbound target protein level at 1000 nM by Kinomescan method relative to control.
The target in data set [16] is Serine/threonine-protein kinase SIK1 (Homo sapiens) (UniProt P57059). The data set can be described thus: Binding affinity to wild-type human partial length SIK (M1 to Y304 residues) expressed in bacterial expression system assessed as remaining unbound target protein level at 1000 nM by Kinomescan method relative to control.
Data set [17] has as its target NUAK family SNF1-like kinase 2 (Homo sapiens) (UniProt Q9H093). As to the kind of experiment: Binding affinity to wild-type human partial length SNARK (P22 to A333 residues) expressed in mammalian expression system assessed as remaining unbound target protein level at 1000 nM by Kinomescan method relative to control.
Data set [18] addresses Serine/threonine-protein kinase PLK1 (Homo sapiens) (UniProt P53350). The data set can be described thus: Binding affinity to wild-type human partial length PLK1 (A33 to F325 residues) expressed in mammalian expression system assessed as remaining unbound target protein level at 1000 nM by Kinomescan method relative to control.
The target in data set [19] is Rhodopsin kinase GRK7 (Homo sapiens) (UniProt Q8WTQ7). The data set can be described thus: Binding affinity to wild-type human full length GRK7 (M1 to L553 residues) expressed in mammalian expression system assessed as remaining unbound target protein level at 1000 nM by Kinomescan method relative to control. The gist of the method:
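Single-point competition binding screen across a panel of 468 kinases and mutants, with the inhibitor at 1 μM. Binding is read out as percent of a DMSO control, and targets below 1 percent control were classed as strong binders.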

Data set [20] concerns the target Fibroblast growth factor receptor 4 (Homo sapiens) (UniProt P22455). The data set can be described thus: Binding affinity to wild-type human partial length FGFR4 (G402 to E713 residues) expressed in bacterial expression system assessed as remaining unbound target protein level at 1000 nM by Kinomescan method relative to control.
The target in data set [21] is Mitogen-activated protein kinase kinase kinase 14 (Homo sapiens) (UniProt Q99558). The data set can be described thus: Binding affinity to wild-type human partial length NIK (L318 to P947 residues) expressed in mammalian expression system assessed as remaining unbound target protein level at 1000 nM by Kinomescan method relative to control.
Data set [22] has as its target Serine/threonine-protein kinase pim-1 (Homo sapiens) (UniProt P11309). As to the kind of experiment: Binding affinity to wild-type human partial length PIM1 (A15 to K313 residues) expressed in bacterial expression system assessed as remaining unbound target protein level at 1000 nM by Kinomescan method relative to control.

Active and inactive are the calls of the source. The calls are words filed in the database; no cut-off is given here.

For orientation: Tmax means the time at which the peak concentration occurs. As for `COCCN[C@H]1CC[C@H](Nc2cc(-c3csc(NCC4(C#N)CCOCC4)n3)c(Cl)cn2)CC1`, the Activity was 92% in data set [1]; 100% in data set [2]; “Dose-dependent effect” in data set [3]; 100% in [4]; 92% in data set [5]; 85% in [6]. The Activity turned out to be 84% in [8]; 61% in data set [9]; 100% in data set [10]; 40% in data set [11]; 60% in data set [12]; 94% in [14]. In addition, the Activity in data set [15] was found to be 96%; in [16] it was 93%; in data set [17], 100%; in [18], 75%; in data set [19] it was 100%; in data set [20] it was 100%. Moreover, the figures for the Activity in data set [21] and in [22] were 100% and 55%, respectively. Also, the inhibition entry in [7] was “inactive”. In addition, in data set [13], the Tmax stood at 2 h.
